Activity calls are given as the source filed them. The calls are words filed in the database; no cut-off is given here.
Experiments:
[1] = tested on: Cell membrane; experiment: Induction of cell membrane depolarization in Mycobacterium bovis BCG ATCC 35734 assessed as loss in mitochondrial membrane potential at 4 x MIC90 incubated for 24 hrs by DiOC2(3) dye based fluorescence assay; type: subcellular; conditions: Mycobacterium tuberculosis variant bovis
Summary of the method: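 Aliquots taken at selected times and stained with DiOC2(3) (BacLight membrane potential kit). Depolarization read as a fall in red/green fluorescence ratio. CCCP 5 μM positive control, rifampicin 0.08 μM negative control.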

[2] = tested on: Mycobacterium tuberculosis variant bovis; experiment: Inhibition of ATP synthesis in Mycobacterium bovis BCG ATCC 35734 assessed as reduction in ATP level at 4 x MIC90 incubated for 15 mins by BacTiter-Glo microbial luminescence assay; type: functional
Summary of the method: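 Mid-log BCG diluted to OD600 0.1 in complete 7H9 and treated at 4× MIC90. At each time point, culture mixed 1:1 with BacTiter-Glo reagent for 15 min at room temperature in the dark and luminescence read. Background (media + reagent) subtracted. ATP quantified from a calibration curve of 0.1–100 nM ATP in 7H9. Rifampicin negative control.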

[3] = tested on: Cell membrane; experiment: Induction of cell envelope stress in Mycobacterium bovis BCG ATCC 35734 expressing piniBAC RFP at 4 x MIC90 after 24 hrs by fluorescence analysis; type: subcellular; conditions: Mycobacterium tuberculosis variant bovis
Summary of the method: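 Recombinant M. bovis BCG-piniBAC-RFP at OD600 0.2, incubated with compound for 24 h. Red fluorescence (Ex 587/Em 630 nm) normalized to OD600 to reflect promoter induction. INH (0.1–50 μM) positive control.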

Row | Structure (SMILES) | Activity [1] | inhibition [2] | Activity [3]
1 | CCCCCCC[P+](c1ccccc1)(c1ccccc1)c1ccccc1 | Active | Active | –
2 | Cc1nc2c(n1CCCCCCCCC[P+](c1ccccc1)(c1ccccc1)c1ccccc1)C(=O)c1ccccc1C2=O | Active | Active | –
3 | Cc1nc2c(n1CCCCCCCCCCC[P+](c1ccccc1)(c1ccccc1)c1ccccc1)C(=O)c1ccccc1C2=O | Active | Active | –
4 | CCCCCCCCCCC[P+](c1ccccc1)(c1ccccc1)c1ccccc1 | Active | Active | –
5 | NNC(=O)c1ccncc1 | – | – | Active

From ChEMBL document CHEMBL5104224, “Alkyltriphenylphosphonium turns naphthoquinoneimidazoles into potent membrane depolarizers against mycobacteria” (RSC Med Chem, 2022)
